pIC50: −log10 of the molar value. Values after ≈ are worked out from the molar mass of the structure shown.
Key:
[1] = biological target: cGMP-specific 3',5'-cyclic phosphodiesterase (Homo sapiens, UniProt O76074); test: Inhibition of PDE5
[2] = Selectivity ratio of IC50 for PDE11 to IC50 for PDE5
Procedure, shortened: (§1)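 Fold selectivity calculated as PDE11 IC50/PDE5 IC50 or PDE6 IC50/PDE5 IC50, with IC50 values in nM.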

[3] = Selectivity ratio of IC50 for PDE6 to IC50 for PDE5; procedure, shortened: as §1
[4] = Metabolic stability in human liver microsomes assessed as compound remaining after 1 hr; assay type: ADME, Microsome; conditions: read-out: Stability
Procedure, shortened: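 Human liver microsomes; percent parent compound remaining after 1 h incubation.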

[5] = Oral bioavailability in rat at 2 mg/kg; assay type: ADME, organism-based; conditions: in vivo
[6] = Volume of distribution in rat; assay type: ADME, organism-based; conditions: in vivo
[7] = Solubility of the compound at pH 6.5; assay type: physicochemical; conditions: buffer
Rattus norvegicus = species on record: Rattus norvegicus; test: Unbound volume of distribution in rat; assay type: ADME, organism-based; conditions: in vivo
[8] = Clearance in dog at 2 mg/kg; assay type: ADME, organism-based, Canis lupus familiaris; design: dose 2 mg/kg; conditions: in vivo
Procedure, shortened: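 Clearance in mL/min/kg after a 2 mpk dose (n = 3) in vehicle 70% PEG400/20% 0.05 M citrate buffer/10% ethanol, pH 5.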

[9] = Clearance in rat at 2 mg/kg at pH 5; assay type: ADME, organism-based; design: dose 2 mg/kg; conditions: in vivo
[10] = Volume of distribution in dog; assay type: ADME, organism-based, Canis lupus familiaris; conditions: in vivo
Procedure, shortened: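 Volume of distribution expressed in L/kg.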

| SMILES | pIC50 [1] | Ratio IC50 [2] | Ratio IC50 [3] | other results |
| --- | --- | --- | --- | --- |
| CCCOCCn1c(=O)nc(N[C@H](C)C(=O)O)c2nnc(-c3ccc(OC)nc3)cc21 | 9.89 | 76 | 110 | – |
| CCCOCCn1c(=O)c(NC2CCC(O)CC2)nc2cnc(-c3ccc(OC)nc3)cc21 (stereo not given) | 10.30 | 1320 | 200 | remaining at 1 h [4]: 84%; bioavailability [5]: 50%; Vd [6]: 1.35 L/kg; solubility [7]: 21 µM (≈ 9.52 µg/mL); Vdu (Rattus norvegicus): 96 L/kg; clearance [8]: 5.5 mL/min/kg; clearance [9]: 5.5 mL/min/kg; Vd [10]: 3.5 L/kg |
| COc1ccc(-c2cc3c(nn2)c(NCC(=O)N(C)C)nc(=O)n3CCOCC(F)(F)F)cn1 | 9.42 | 4170 | 2200 | – |
| CCCOCCn1c(=O)nc(NCCO)c2nnc(-c3ccc(OC)nc3)cc21 | 9.66 | 240 | 290 | – |
| CCCOCCn1c(=O)c(NCCN2CCOCC2)nc2cnc(-c3ccc(OC)nc3)cc21 | – | 4860 | 158 | – |
| CCCOCCn1c(=O)c(NC2CCC(O)CC2)nc2ncc(-c3ccc(OC)nc3)cc21 (stereo not given) | – | 675 | 48 | – |
| CCCOCCn1c(=O)nc(NCCOC(C)C)c2cnc(-c3ccc(OC)nc3)cc21 | 10.00 | 9560 | 450 | – |
| CCCOCCn1c(=O)nc(NC2CCNCC2)c2nnc(-c3ccc(OC)nc3)cc21 | 8.88 | 1530 | 576 | – |
| COc1ccc(-c2cc3c(nn2)c(NC2CCC(O)CC2)nc(=O)n3CCOCC(F)(F)F)cn1 (stereo not given) | 10.40 | – | – | – |
| CCCOCCn1c(=O)nc(NC2CCC(O)CC2)c2ncc(-c3ccc(OC)nc3)cc21 (stereo not given) | 10.00 | 3830 | 1020 | – |
| CCCOCCn1c(=O)nc(N[C@@H]2CCCC[C@H]2C(=O)O)c2nnc(-c3ccc(OC)nc3)cc21 (racemic) | 9.57 | 1390 | 47 | – |

Second part, led by results:

| pIC50 [1] | Ratio IC50 [2] | Ratio IC50 [3] | SMILES | other results |
| --- | --- | --- | --- | --- |
| 9.55 | 240 | 194 | CCCOCCn1c(=O)nc(N2CCC(O)CC2)c2nnc(-c3ccc(OC)nc3)cc21 | – |
| 8.89 | 834 | 124 | CCCOCCn1c(=O)nc(N2CCN(CCO)CC2)c2nnc(-c3ccc(OC)nc3)cc21 | – |
| 8.86 | > 1450 | 181 | CCCOCCn1c(=O)nc(N2CCN(CCO)CC2)c2cnc(-c3ccc(OC)nc3)cc21 | – |
| 9.19 | > 311 | 818 | COc1ccc(-c2cc3c(nn2)c(N2CCN(CCO)CC2)nc(=O)n3CCOCC(F)(F)F)cn1 | – |
| 11.00 | 532 | 119 | CCCOCCn1c(=O)nc(N2CCC(C(=O)O)CC2)c2nnc(-c3ccc(OC)nc3)cc21 | – |
| 10.05 | 6820 | 573 | CCCOCCn1c(=O)nc(NCCN2CCOCC2)c2nnc(-c3ccc(OC)nc3)cc21 | – |

— ChEMBL document CHEMBL1914420, “Investigation of the pyrazinones as PDE5 inhibitors: evaluation of regioisomeric projections into the solvent region” (Bioorg Med Chem Lett, 2011)
